Results taken from PMC7115577 (Peptides, 2005).

How the values were obtained:
Assay type in all cases: cell-based
[1] = system: isolated guinea pig ileum (GPI); assay: Potentiation of the BK-induced contraction of GPI; conditions: analogue alone, cumulative GPI contraction curves
In short: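 Guinea pig ileum strips (1.5 cm) suspended in Tyrode solution at 37 °C; isotonic contractions recorded under 500 mg resting tension. Concentration–response curves were built for the agonist, and pD2 was derived from them.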

[2] = system: human polymorphonuclear leukocytes (PMN); assay: Chemotaxis assay
[3] = system: guinea pig ileum; conditions: calyculin 100 nM, BK 20 nM, BPP9α 20 nM
In short: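 Ileum segments (1.5 cm) in Tyrode at 37 °C, isotonic recording under 500 mg resting tension. The phosphatase inhibitor was added either at the peak of the BK contraction, before the potentiating peptide, or 1 min before the combined BK/peptide challenge, with washes between. Traces are from four to six separate experiments.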

Compound: DArg-Arg-Pro-Hyp-Gly-Thi-Ser-Pro-ɛAbu(ßPh)-Arg
- pD2-value of enzymatically more stable BK analogue [1]: 6.65 ± 0.14

Compound: CC(C)C[C@H](NP(=O)(O)O[C@@H]1O[C@@H](C)[C@H](O)[C@@H](O)[C@H]1O)C(=O)N[C@@H](Cc1c[nH]c2ccccc12)C(=O)O [phosphoramidon]
- migration index (MI) of BK in the presence of inhibitor ([2]; BK 10^−8 M, phosphoramidon 10^−7 M, 5 min preincubation): 1.19 ± 0.03

Compound: calyculin
- influence on the potentiation of the BK-induced contraction [3]: no influence

Compound: C[C@H](N[C@@H](CCc1ccccc1)C(=O)O)C(=O)N1[C@H](C(=O)O)C[C@@H]2CCC[C@@H]21 [ramiprilat]
- effect on migratory activity of the nonpeptide agonist FR190997 [2]: could not be accelerated
- migration index (MI) of BK in the presence of inhibitor ([2]; BK 10^−7 M, ramiprilat 10 nM): 1.69 ± 0.26
